Reference: ChEMBL document CHEMBL4428128, “Design, synthesis, crystal structure, biological evaluation and molecular docking studies of carbazole-arylpiperazine derivatives” (Bioorg Med Chem, 2016)

Legend:
[1] = biological target: T1, Alpha-1B adrenergic receptor (Rattus norvegicus, UniProt P15823); experiment: Antagonistic activity at alpha1B adrenoceptor in Sprague-Dawley rat spleen assessed as inhibition of noradrenaline-induced contractions after 0.5 hrs in presence of alpha2/beta adrenoceptor blocker yohimbine, propranolol by Schild plot analysis; assay type: tissue-based; settings: read-out: pA2 (converted)
T1 sequence (P15823 whole entry): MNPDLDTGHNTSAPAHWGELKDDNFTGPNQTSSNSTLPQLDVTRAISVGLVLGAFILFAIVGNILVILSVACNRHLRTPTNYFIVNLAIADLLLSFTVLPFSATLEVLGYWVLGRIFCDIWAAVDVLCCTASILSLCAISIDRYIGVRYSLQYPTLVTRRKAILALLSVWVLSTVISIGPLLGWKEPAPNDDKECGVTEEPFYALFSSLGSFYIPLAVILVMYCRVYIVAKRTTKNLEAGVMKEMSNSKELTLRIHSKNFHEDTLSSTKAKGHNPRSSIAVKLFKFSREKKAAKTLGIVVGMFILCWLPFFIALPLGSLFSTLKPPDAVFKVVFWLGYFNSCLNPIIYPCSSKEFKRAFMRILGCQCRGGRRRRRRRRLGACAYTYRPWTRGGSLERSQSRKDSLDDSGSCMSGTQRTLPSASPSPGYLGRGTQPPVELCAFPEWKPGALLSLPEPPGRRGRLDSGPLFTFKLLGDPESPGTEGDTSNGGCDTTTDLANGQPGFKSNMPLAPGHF

[2] = biological target: T2, Alpha-1D adrenergic receptor (Rattus norvegicus, UniProt P23944); experiment: Antagonistic activity at alpha1D adrenoceptor in Sprague-Dawley rat thoracic aorta assessed as inhibition of noradrenaline-induced contractions after 0.5 hrs in presence of alpha2/beta adrenoceptor blocker yohimbine, propranolol by Schild plot analysis; settings: read-out: pA2 (converted)
T2 sequence (P23944 whole entry): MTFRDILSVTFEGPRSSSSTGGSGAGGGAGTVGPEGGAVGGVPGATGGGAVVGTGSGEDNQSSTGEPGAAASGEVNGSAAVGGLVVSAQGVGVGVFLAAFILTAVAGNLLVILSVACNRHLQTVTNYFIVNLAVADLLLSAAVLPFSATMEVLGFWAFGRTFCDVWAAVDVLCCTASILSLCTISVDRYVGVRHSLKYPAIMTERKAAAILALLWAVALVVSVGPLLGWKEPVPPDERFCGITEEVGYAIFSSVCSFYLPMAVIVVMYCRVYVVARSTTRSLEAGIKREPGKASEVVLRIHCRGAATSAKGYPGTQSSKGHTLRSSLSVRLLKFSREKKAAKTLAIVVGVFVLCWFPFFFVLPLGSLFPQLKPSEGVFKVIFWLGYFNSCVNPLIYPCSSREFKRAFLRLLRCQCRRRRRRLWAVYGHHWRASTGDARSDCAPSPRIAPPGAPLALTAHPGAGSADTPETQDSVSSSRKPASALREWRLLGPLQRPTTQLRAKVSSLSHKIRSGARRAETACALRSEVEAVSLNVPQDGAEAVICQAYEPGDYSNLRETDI
In short: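 Isolated tissue rings (aorta rings about 4 mm) held in Krebs–Henseleit buffer (pH 7.4, 37 °C, O2/CO2 19:1), equilibrated 1.5 h under optimal tension, primed three times with noradrenaline, then washed. Antagonist preincubated 0.5 h. Noradrenaline concentration–response curves run 1 h apart, without and with antagonist, in continuous yohimbine and propranolol. Responses expressed as % of pre-incubation NA Emax.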

Rattus norvegicus [3] = organism: Rattus norvegicus; experiment: Selectivity ratio of antilog of change in pA2 for alpha1D adrenoceptor in Sprague-Dawley rat thoracic aorta to antilog of change in pA2 for alpha1A adrenoceptor in Sprague-Dawley rat vas deferens
Rattus norvegicus [4] = organism: Rattus norvegicus; experiment: Selectivity ratio of antilog of change in pA2 for alpha1A adrenoceptor in Sprague-Dawley rat vas deferens to antilog of change in pA2 for alpha1B adrenoceptor in Sprague-Dawley rat spleen
Rattus norvegicus [5] = organism: Rattus norvegicus; experiment: Selectivity ratio of antilog of change in pA2 for alpha1D adrenoceptor in Sprague-Dawley rat thoracic aorta to antilog of change in pA2 for alpha1B adrenoceptor in Sprague-Dawley rat spleen
[6] = biological target: T3, Alpha-1A adrenergic receptor (Rattus norvegicus, UniProt P43140); experiment: Antagonistic activity at alpha1A adrenoceptor in Sprague-Dawley rat vas deferens assessed as inhibition of noradrenaline-induced contractions after 0.5 hrs in presence of alpha2/beta adrenoceptor blocker yohimbine, propranolol by Schild plot analysis; settings: read-out: pA2 (converted)
T3 sequence (P43140 whole entry): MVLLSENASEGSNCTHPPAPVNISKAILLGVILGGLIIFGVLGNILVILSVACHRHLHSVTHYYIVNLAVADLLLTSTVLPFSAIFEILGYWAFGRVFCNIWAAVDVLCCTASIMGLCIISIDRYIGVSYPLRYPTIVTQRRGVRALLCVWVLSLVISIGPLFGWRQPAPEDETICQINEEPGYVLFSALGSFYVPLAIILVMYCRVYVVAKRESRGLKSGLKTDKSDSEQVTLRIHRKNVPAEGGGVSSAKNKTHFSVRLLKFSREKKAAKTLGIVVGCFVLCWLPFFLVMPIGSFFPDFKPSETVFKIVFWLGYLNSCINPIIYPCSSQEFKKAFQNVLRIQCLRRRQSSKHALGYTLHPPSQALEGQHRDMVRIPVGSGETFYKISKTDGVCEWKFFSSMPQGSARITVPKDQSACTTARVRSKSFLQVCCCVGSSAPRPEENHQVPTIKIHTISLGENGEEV

SMILES: COc1ccc(N2CCN(CC(O)COc3cccc4[nH]c5ccccc5c34)CC2)cc1 (configuration not stated)
- Kb [1]: 6920 nM
- Kb [2]: 87.1 nM
- Selectivity ratio (Rattus norvegicus [3]): 21.4
- Selectivity ratio (Rattus norvegicus [4]): 3.7
- Selectivity ratio (Rattus norvegicus [5]): 79.4
- Kb [6]: 1860 nM

SMILES: COc1ccc(OC)c(N2CCN(CC(O)COc3cccc4[nH]c5ccccc5c34)CC2)c1 (configuration not stated)
- Kb [1]: 74.1 nM
- Kb [2]: 141 nM
- Selectivity ratio (Rattus norvegicus [3]): 3.1
- Selectivity ratio (Rattus norvegicus [4]): 0.2
- Selectivity ratio (Rattus norvegicus [5]): 0.5
- Kb [6]: 437 nM
